Reference: ChEMBL document CHEMBL1126036, “Quinolone antibacterial agents. Synthesis and structure-activity relationships of a series of amino acid prodrugs of racemic and chiral 7-(3-amino-1-pyrrolidinyl)quinolones. Highly soluble quinolone prodrugs with in vivo pseudomonas activity” (J Med Chem, 1992)

Columns and labels:
Enterococcus faecalis = assay: In vitro antibacterial activity against gram positive Enterococcus faecalis MGH-2.; assay type: functional
Staphylococcus aureus [1] = assay: In vitro antibacterial activity against gram positive Staphylococcus aureus UC76.; assay type: functional
[2] = Solubility (at pH 7.4); assay type: physicochemical; details: buffer, read-out: S
Procedure, shortened: (§1)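 Solubility was measured either from HPLC peak areas at equilibrium or by a conventional weight-per-volume method. All solutions were held for 24 h before measurement.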

Streptococcus pneumoniae [3] = assay: In vivo potency against acute systemic infection in mouse caused by Streptococcus pneumoniae SV-1 on subcutaneous injection.; assay type: functional; details: sc, read-out: PD50
Procedure, shortened: (§2)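 Acute systemic mouse infection. A single subcutaneous dose was injected at the time of challenge. Potency is reported as the median protective dose (PD50, mg/kg), determined by earlier published methods.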

Pseudomonas aeruginosa = assay: In vitro antibacterial activity against gram negative Pseudomonas aeruginosa UI-18.; assay type: functional
Escherichia coli [4] = assay: In vitro antibacterial activity against gram negative Escherichia coli Vogel.; assay type: functional
[5] = Solubility (at pH 4); assay type: physicochemical; details: buffer, read-out: S; procedure, shortened: as §1
Klebsiella pneumoniae = assay: In vitro antibacterial activity against gram negative Klebsiella pneumoniae MGH-2.; assay type: functional
Providencia rettgeri = assay: In vitro antibacterial activity against gram negative Providencia rettgeri M-1771.; assay type: functional
Staphylococcus aureus [6] = assay: In vitro antibacterial activity against gram positive Staphylococcus aureus H-228.; assay type: functional
Streptococcus pneumoniae [7] = assay: In vitro antibacterial activity against gram positive Streptococcus pneumoniae SV-1.; assay type: functional
Escherichia coli [8] = assay: In vivo potency against acute systemic infection in mouse caused by Escherichia coli Vogel on oral administration by gavage.; assay type: functional; details: read-out: PD50
Procedure, shortened: (§3)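 Acute systemic mouse infection. A single oral dose was given by gavage at the time of challenge. Potency is reported as the median protective dose (PD50, mg/kg), determined by earlier published methods.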

[9] = Solubility (in 0.1 N HCl); assay type: physicochemical; details: read-out: S; procedure, shortened: as §1
Streptococcus pneumoniae [10] = assay: In vivo potency against acute systemic infection in mouse caused by Streptococcus pneumoniae SV-1 on oral administration by gavage.; assay type: functional; details: read-out: PD50; procedure, shortened: as §3
[11] = target: DNA gyrase (Escherichia coli) (UniProt P0AES6+P0AES4); assay: In vitro concentration inhibiting DNA gyrase induced cleavage in Escherichia coli H560.; assay type: functional
Procedure, shortened: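 DNA gyrase test run as described in earlier work. The value is the drug concentration (µg/mL) needed to cause DNA cleavage.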

[12] = Aqueous solubility; assay type: physicochemical; details: water (aqueous); read-out: S; procedure, shortened: as §1
Escherichia coli [13] = assay: In vivo potency against acute systemic infection in mouse caused by Escherichia coli vogel on subcutaneous injection.; assay type: functional; details: sc, read-out: PD50; procedure, shortened: as §2
Enterobacter cloacae = assay: In vitro antibacterial activity against gram negative Enterobacter cloacae MA 2646.; assay type: functional
Streptococcus pyogenes = assay: In vitro antibacterial activity against gram positive Streptococcus pyogenes C-203.; assay type: functional

Compound | MIC (Enterococcus faecalis) [µg/mL] | MIC (Staphylococcus aureus [1]) [µg/mL] | solubility [2] [mg/mL] | ED50 (Streptococcus pneumoniae [3]) [mg/kg] | MIC (Pseudomonas aeruginosa) [µg/mL] | MIC (Escherichia coli [4]) [µg/mL] | solubility [5] [mg/mL] | MIC (Klebsiella pneumoniae) [µg/mL] | MIC (Providencia rettgeri) [µg/mL] | MIC (Staphylococcus aureus [6]) [µg/mL] | MIC (Streptococcus pneumoniae [7]) [µg/mL] | ED50 (Escherichia coli [8]) [mg/kg] | solubility [9] [mg/mL] | ED50 (Streptococcus pneumoniae [10]) [mg/kg] | Cleavage [11] [µg/mL] | solubility [12] [mg/mL] | ED50 (Escherichia coli [13]) [mg/kg] | MIC (Enterobacter cloacae) [µg/mL] | MIC (Streptococcus pyogenes) [µg/mL]
C[C@H](N)C(=O)N[C@@H]1CCN(c2c(F)cc3c(=O)c(C(=O)O)cn(C4CC4)c3c2F)C1.Cl.O | 0.8 | 0.2 | 0.07 | 19 | 3.1 | 0.4 | 30 | 0.8 | 0.8 | 0.8 | 0.4 | 1 | 6 | 25 | 2.5 | 29 | 0.6 | 0.2 | 0.4
Cl.NCC(=O)NC1CCN(c2c(F)cc3c(=O)c(C(=O)O)cn(C4CC4)c3c2F)C1.O (stereo not drawn) | 0.4 | 0.1 |  | 16 | 1.6 | 0.2 | 20 | 0.4 | 0.4 | 0.4 | 0.4 | 1 | 4.6 | 29 | 5 | 33 | 0.4 | 0.2 | 0.2
Cl.N[C@@H](Cc1ccccc1)C(=O)NC1CCN(c2c(F)cc3c(=O)c(C(=O)O)cn(C4CC4)c3c2F)C1.O (stereo partly drawn) | 25 | 1.6 |  |  | 25 | 0.8 | 21 | 1.6 | 3.1 | 3.1 | > 25 | 5 | 7.2 |  | 7.5 | 31 | 1 | 1.6 | > 25
C[C@H](N)C(=O)N[C@H]1CCN(c2c(F)cc3c(=O)c(C(=O)O)cn(C4CC4)c3c2F)C1.Cl.O | 0.1 | 0.025 | 0.07 | 9 | 0.1 | 0.1 | 19 | 0.2 | 0.2 | 0.1 | 0.1 | 1 | 5.4 | 25 | 2.5 | 33 | 0.4 | 0.1 | 0.1
C[C@@H](N)C(=O)NC1CCN(c2cc3c(cc2F)c(=O)c(C(=O)O)cn3C2CC2)C1.Cl.O (stereo partly drawn) | 0.2 | 0.05 | 0.24 | 3.1 | 1.6 | 0.8 | > 100 | 0.8 | 1.6 | 0.4 | 0.025 | > 100 | > 100 | > 100 | 1 | > 100 | 4.1 | 0.8 | 0.013
Cl.NCC(=O)NC1CCN(c2cc3c(cc2F)c(=O)c(C(=O)O)cn3C2CC2)C1.O (stereo not drawn) | 1.6 | 0.4 | 0.22 | 18 | 1.6 | 0.4 | > 100 | 0.8 | 1.6 | 3.1 | 0.4 | 6.3 | > 100 | > 100 | 2.5 | > 100 | 1.1 | 0.4 | 0.1
C[C@@H](N)C(=O)NC1CCN(c2c(F)cc3c(=O)c(C(=O)O)cn(C4CC4)c3c2F)C1.Cl.O (stereo partly drawn) | 0.025 | 0.006 |  | 1 | 1.6 | 0.2 | 19.4 | 0.4 | 0.8 | 0.05 | 0.013 | 31 | 3.6 | > 100 | 2.5 | 42 | 2 | 0.4 | 0.006
Cl.NCCCC[C@H](N)C(=O)NC1CCN(c2c(F)cc3c(=O)c(C(=O)O)cn(C4CC4)c3c2F)C1.O (stereo partly drawn) | 6.3 | 0.2 |  |  | 12.5 | 6.3 |  | 12.5 | 12.5 | 0.4 | 6.3 |  |  |  |  |  |  | 3.1 | 6.3
Cl.NCC(=O)NC1CCN(c2nc3c(cc2F)c(=O)c(C(=O)O)cn3C2CC2)C1.O (stereo not drawn) | 0.8 | 0.4 |  | 10 | 3.1 | 0.2 | > 200 | 0.4 | 0.8 | 1.6 | 0.8 |  | 67 | 37 | 2.5 | > 200 |  | 0.4 | 0.1
Cl.NCCCC[C@H](N)C(=O)NC1CCN(c2cc3c(cc2F)c(=O)c(C(=O)O)cn3C2CC2)C1.O (stereo partly drawn) | > 25 | 3.1 | 0.11 | 12 | 25 | 12.5 | > 100 | 12.5 | 25 | 25 | 25 | 10 | 69 | > 100 |  | 93 | 1 | 12.5 | 12.5
Cl.N[C@@H]1CCN(c2c(F)cc3c(=O)c(C(=O)O)cn(C4CC4)c3c2F)C1.O | 0.05 | 0.006 |  | 9 | 0.1 | 0.013 |  | 0.013 | 0.025 | 0.05 | 0.025 | 0.9 |  | 14 | 0.5 | 11 | 0.2 | 0.006 | 0.05
